This note sets out measurements from ChEMBL document CHEMBL1140381, “Design and studies of novel 5-substituted alkynylpyrimidine nucleosides as potent inhibitors of mycobacteria” (2005).

≈ marks a conversion by molar mass, not a printed value.

Holding throughout (type): functional
Assay [1] concerns Mycobacterium tuberculosis variant bovis. In words: Inhibition of growth of Mycobacterium bovis was determined using microplate alamar blue assay at 0.5-1 ug/mL concentration with compound dissolved in DMSO.
The test system is the same in assay [2]. Put plainly: Minimum inhibitory concentration against Mycobacterium bovis. The procedure, abridged:
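Alamar blue microplate assay in 7H9GC. BCG or M. avium ATCC 25291 at 2.5 × 10⁵ CFU/mL final, exposed to compound at 100, 50, 10 and 1 µg/mL in triplicate. Reagent added after 6+ days once growth controls turned pink, read after 24 h visually and by fluorescence. MIC₉₀ taken as the lowest concentration giving ~90% growth inhibition.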

Assay [3] shares this test system. Put plainly: Inhibition of growth of Mycobacterium bovis was determined using microplate alamar blue assay at 10 ug/mL concentration with compound dissolved in DMSO. The gist of the method:
(§1)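 MABA in 7H9GC medium; M. bovis BCG or M. avium ATCC 25291 frozen inocula at 2.5 × 10⁵ CFU/mL final, 100× DMSO stocks diluted into medium. Incubated 6 days, then alamar blue plus 20% Tween-80 added once bacteria-only wells turned pink, read 24 h later by fluorescence. % inhibition = […]. Triplicate wells, three experiments, mean reported.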
(In general: Resazurin is reduced to fluorescent resorufin, in cell work by metabolically active cells.)

The test system is the same in assay [4]. In words: Inhibition of growth of Mycobacterium bovis was determined using microplate alamar blue assay at 50 ug/mL concentration with compound dissolved in DMSO. The procedure, abridged: as §1
The test system is the same in assay [5]. Put plainly: Inhibition of growth of Mycobacterium bovis was determined using microplate alamar blue assay at 100 ug/mL concentration with compound dissolved in DMSO. The procedure, abridged:
as §1

For assay [6] the test system is unchanged. Put plainly: Inhibition of growth of Mycobacterium bovis was determined using microplate alamar blue assay at 1 ug/mL concentration with compound dissolved in DMSO. The gist of the method: as §1

What is called Inhibition is how much of the control response was suppressed. For orientation: MIC90 means the lowest concentration that inhibits either 90% of growth or 90% of the strains tested, depending on the study. Low readings indicate higher susceptibility, high ones lower susceptibility. In the case of `CO[C@H]1/C=C/O[C@@]2(C)Oc3c(C)c(O)c4c(O)c(c(/C=N/N5CCN(C)CC5)c(O)c4c3C2=O)NC(=O)/C(C)=C\C=C\[C@H](C)[C@H](O)[C@@H](C)[C@@H](O)[C@@H](C)[C@H](OC(C)=O)[C@@H]1C` [RIFAMPIN], the Inhibition in assay [1] amounted to 100%. This compound yielded an MIC90 in assay [2] of 1 µg/mL (≈ 1.22 µM).

What is called inhibition is the drop in the measured response relative to a control, in per cent. Consider `CCCCCCCCC#Cc1cn([C@H]2C[C@H](O)[C@@H](CO)O2)c(=O)nc1N`, for which, in assay [3], the inhibition at 10 µg/mL was found to be 10%. Besides, the inhibition at 50 µg/mL in assay [4] came to 90%. For the same compound, the inhibition at 100 µg/mL in assay [5] is 90%. In assay [2], this compound registered an MIC90 of 50 µg/mL (≈ 138 µM).

Turning to `CCCCCCCCCCCCC#Cc1cn([C@H]2C[C@H](O)[C@@H](CO)O2)c(=O)[nH]c1=O`, the inhibition at 10 µg/mL in assay [3] was found to be 90%. For the same compound, the inhibition at 50 µg/mL in assay [4] is 90%. Besides, the inhibition at 100 µg/mL in assay [5] is 90%. Besides, the inhibition at 1 µg/mL in assay [6] came to 33%. The same compound displayed an MIC90 in assay [2] of 10 µg/mL (≈ 23.8 µM).

As for `CCCCCCCCCCC#Cc1cn([C@H]2C[C@H](O)[C@@H](CO)O2)c(=O)[nH]c1=O`, the inhibition at 10 µg/mL in assay [3] stood at 70%. Moreover, the inhibition at 50 µg/mL in assay [4] was 90%. Further, the inhibition at 100 µg/mL in assay [5] came out at 90%. Further, in assay [6], the inhibition at 1 µg/mL turned out to be 25%. Besides, in assay [2], the MIC90 was determined as 50 µg/mL (≈ 127 µM).

Take `CCCCCC#Cc1cn([C@H]2C[C@H](O)[C@@H](CO)O2)c(=O)[nH]c1=O`: the inhibition at 50 µg/mL in assay [4] worked out at 60%. Also, the inhibition at 100 µg/mL in assay [5] was 60%.

With `CCCCCCCCCCC#Cc1cn([C@H]2C[C@H](O)[C@@H](CO)O2)c(=O)nc1N`, the inhibition at 10 µg/mL in assay [3] turned out to be 90%. For the same compound, the inhibition at 50 µg/mL in assay [4] was 90%. Moreover, the inhibition at 100 µg/mL in assay [5] came to 90%. Besides, the inhibition at 1 µg/mL in assay [6] is 25%. Besides, the MIC90 in assay [2] turned out to be 10 µg/mL (≈ 25.5 µM).

As to `CCCCCCCCC#Cc1cn([C@H]2C[C@H](O)[C@@H](CO)O2)c(=O)[nH]c1=O`, the inhibition at 10 µg/mL in assay [3] came out at 0%. Moreover, in assay [4], the inhibition at 50 µg/mL worked out at 50%. Further, the inhibition at 100 µg/mL in assay [5] was 90%. The MIC90 in assay [2] came to 100 µg/mL (≈ 274 µM).
